# Square brackets hold non-standard residues; d marks the D form. Peptide text beside a SMILES is read from it. Sar = CNCC(=O)O
# What was measured:
# [1] = tested on: Rattus norvegicus; assay: In vivo biological activity on the blood pressure of the anesthetized rat.; type: functional
# [2] = species on record: Oryctolagus cuniculus; assay: In vitro biological activity on rabbit aorta strip.; type: functional
# Outline: (§1)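 Isolated rabbit aorta strips under 2 g tension, adjusted during a 60–90-min equilibration, with bath fluid changed every 10–15 min. Peptides added to the tissue bath, concentrations stated as final bath concentrations. Contractile responses recorded with force-displacement transducers.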
# [3] = molecular target: T1, Type-1 angiotensin II receptor (Bos taurus) (UniProt P25104); assay: Displacement of [3H]AT from angiotensin II receptor in bovine adrenocortical membranes; type: cell membranes
# T1 sequence (whole entry): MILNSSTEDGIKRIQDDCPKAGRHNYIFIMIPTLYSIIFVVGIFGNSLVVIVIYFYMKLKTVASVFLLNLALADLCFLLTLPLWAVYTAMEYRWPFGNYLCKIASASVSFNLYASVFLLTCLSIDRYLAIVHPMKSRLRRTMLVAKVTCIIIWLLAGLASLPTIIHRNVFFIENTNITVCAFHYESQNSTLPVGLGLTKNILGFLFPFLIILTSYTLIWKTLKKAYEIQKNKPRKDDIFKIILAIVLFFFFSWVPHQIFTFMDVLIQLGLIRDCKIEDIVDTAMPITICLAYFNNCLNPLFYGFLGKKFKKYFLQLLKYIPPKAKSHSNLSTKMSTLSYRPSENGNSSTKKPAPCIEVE
# Outline: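 Bovine adrenal glands taken fresh at slaughter, kept in ice-cold saline and dissected; purified adrenal microsomal membranes (~50-100 μg protein) in 100 μL assay buffer with [Sar1,(3',5'-3H2-4'-NH2)Phe4]AT at 5 × 10^-9 M. Competitor 10^-9 to 10^-4 M. Triplicate, 20 °C, 15 min. Filtration on nitrocellulose, scintillation counting. Nonspecific binding with 10^-4 M unlabeled AT. Specific binding as B/BO. At least nine independent experiments; RA given relative to standard.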
# [4] = species on record: Oryctolagus cuniculus; assay: In vitro biological activity on rabbit aorta strip; type: functional; outline: as §1
# [5] = tested on: Rattus norvegicus; assay: In vivo biological activity on the blood pressure of the anesthetized rat; type: functional
Structure (SMILES),Activity [1],Activity [2],Activity [3],further results
CNCC(=O)N[C@@H](CCCN=C(N)N)C(=O)N[C@H](C(=O)N[C@@H](Cc1ccc(O)c([N+](=O)[O-])c1)C(=O)N[C@H](C(=O)N[C@@H](Cc1c[nH]cn1)C(=O)N1CCC[C@H]1C(=O)N[C@@H](Cc1ccccc1)C(=O)O)C(C)C)C(C)C,16%,38%,,
CNCC(=O)N[C@@H](CCCN=C(N)N)C(=O)N[C@H](C(=O)N[C@@H](Cc1cc(I)c(N)c(I)c1)C(=O)N[C@H](C(=O)N[C@@H](Cc1c[nH]cn1)C(=O)N1CCC[C@H]1C(=O)N[C@@H](Cc1ccccc1)C(=O)O)C(C)C)C(C)C,5.3%,2.7%,,
CNCC(=O)N[C@@H](CCCN=C(N)N)C(=O)N[C@H](C(=O)N[C@@H](Cc1ccc(O)c(N)c1)C(=O)N[C@H](C(=O)N[C@@H](Cc1c[nH]cn1)C(=O)N1CCC[C@@H]1C(=O)N[C@@H](Cc1ccccc1)C(=O)O)C(C)C)C(C)C,,,132%,
CNCC(=O)N[C@@H](CCCN=C(N)N)C(=O)N[C@H](C(=O)N[C@@H](Cc1ccc(O)cc1)C(=O)N[C@H](C(=O)N[C@@H](Cc1c[nH]cn1)C(=O)N1CCC[C@H]1C(=O)N[C@@H](Cc1ccccc1)C(=O)O)C(C)C)C(C)C (H-[Sar]RVYVHPF-OH),100%,100%,,
CNCC(=O)N[C@@H](CCCN=C(N)N)C(=O)N[C@H](C(=O)N[C@@H](Cc1ccc(O)c(N=[N+]=[N-])c1)C(=O)N[C@H](C(=O)N[C@@H](Cc1c[nH]cn1)C(=O)N1CCC[C@H]1C(=O)N[C@@H](Cc1ccccc1)C(=O)O)C(C)C)C(C)C,63%,63%,,
CNCC(=O)N[C@@H](CCCN=C(N)N)C(=O)N[C@H](C(=O)N[C@@H](Cc1ccc(S(=O)(=O)O)cc1)C(=O)N[C@H](C(=O)N[C@@H](Cc1c[nH]cn1)C(=O)N1CCC[C@H]1C(=O)N[C@@H](Cc1ccccc1)C(=O)O)C(C)C)C(C)C,0%,0%,,
CNCC(=O)N[C@@H](CCCN=C(N)N)C(=O)N[C@H](C(=O)N[C@@H](Cc1cc(Cl)c(O)c(Cl)c1)C(=O)N[C@H](C(=O)N[C@@H](Cc1c[nH]cn1)C(=O)N1CCC[C@@H]1C(=O)N[C@@H](Cc1ccccc1)C(=O)O)C(C)C)C(C)C,,,28%,
CNCC(=O)N[C@@H](CCCN=C(N)N)C(=O)N[C@H](C(=O)N[C@@H](Cc1ccc(S(N)(=O)=O)cc1)C(=O)N[C@H](C(=O)N[C@@H](Cc1c[nH]cn1)C(=O)N1CCC[C@@H]1C(=O)N[C@@H](Cc1ccccc1)C(=O)O)C(C)C)C(C)C,,,3.8%,
CNCC(=O)N[C@@H](CCCN=C(N)N)C(=O)N[C@H](C(=O)N[C@@H](Cc1ccc(S)cc1)C(=O)N[C@H](C(=O)N[C@@H](Cc1c[nH]cn1)C(=O)N1CCC[C@H]1C(=O)N[C@@H](Cc1ccccc1)C(=O)O)C(C)C)C(C)C,,0.9%,,
CNCC(=O)N[C@@H](CCCN=C(N)N)C(=O)N[C@H](C(=O)N[C@@H](Cc1cc([N+](=O)[O-])c(O)c([N+](=O)[O-])c1)C(=O)N[C@H](C(=O)N[C@@H](Cc1c[nH]cn1)C(=O)N1CCC[C@H]1C(=O)N[C@@H](Cc1ccccc1)C(=O)O)C(C)C)C(C)C,0.5%,7.8%,,
CNCC(=O)N[C@@H](CCCN=C(N)N)C(=O)N[C@H](C(=O)N[C@@H](Cc1ccc(O)cc1)C(=O)N[C@H](C(=O)N[C@@H](Cc1c[nH]cn1)C(=O)N1CCC[C@@H]1C(=O)N[C@@H](Cc1ccccc1)C(=O)O)C(C)C)C(C)C (H-[Sar]RVYVH[dP]F-OH),,,100%,
CNCC(=O)N[C@@H](CCCN=C(N)N)C(=O)N[C@H](C(=O)N[C@@H](Cc1ccc(S(N)(=O)=O)cc1)C(=O)N[C@H](C(=O)N[C@@H](Cc1c[nH]cn1)C(=O)N1CCC[C@H]1C(=O)N[C@@H](Cc1ccccc1)C(=O)O)C(C)C)C(C)C,0.9%,3.2%,,
CNCC(=O)N[C@@H](CCCN=C(N)N)C(=O)N[C@H](C(=O)N[C@@H](Cc1ccc([N+](=O)[O-])cc1)C(=O)N[C@H](C(=O)N[C@@H](Cc1c[nH]cn1)C(=O)N1CCC[C@@H]1C(=O)N[C@@H](Cc1ccccc1)C(=O)O)C(C)C)C(C)C,,,1.5%,
CNCC(=O)N[C@@H](CCCN=C(N)N)C(=O)N[C@H](C(=O)N[C@@H](Cc1ccccc1)C(=O)N[C@H](C(=O)N[C@@H](Cc1c[nH]cn1)C(=O)N1CCC[C@H]1C(=O)N[C@@H](Cc1ccccc1)C(=O)O)C(C)C)C(C)C,,,,Activity [4]: 9.8%; Activity [5]: 8.1%
CNCC(=O)N[C@@H](CCCN=C(N)N)C(=O)N[C@H](C(=O)N[C@@H](Cc1cc(I)c(N)c(I)c1)C(=O)N[C@H](C(=O)N[C@@H](Cc1c[nH]cn1)C(=O)N1CCC[C@@H]1C(=O)N[C@@H](Cc1ccccc1)C(=O)O)C(C)C)C(C)C,,,16%,
CNCC(=O)N[C@@H](CCCN=C(N)N)C(=O)N[C@H](C(=O)N[C@@H](Cc1ccc(O)c(N=[N+]=[N-])c1)C(=O)N[C@H](C(=O)N[C@@H](Cc1c[nH]cn1)C(=O)N1CCC[C@@H]1C(=O)N[C@@H](Cc1ccccc1)C(=O)O)C(C)C)C(C)C,,,61%,
CNCC(=O)N[C@@H](CCCN=C(N)N)C(=O)N[C@H](C(=O)N[C@@H](Cc1ccc(N=[N+]=[N-])cc1)C(=O)N[C@H](C(=O)N[C@@H](Cc1c[nH]cn1)C(=O)N1CCC[C@@H]1C(=O)N[C@@H](Cc1ccccc1)C(=O)O)C(C)C)C(C)C,,,2.6%,
CNCC(=O)N[C@@H](CCCN=C(N)N)C(=O)N[C@H](C(=O)N[C@@H](Cc1ccc(O)c(Cl)c1)C(=O)N[C@H](C(=O)N[C@@H](Cc1c[nH]cn1)C(=O)N1CCC[C@H]1C(=O)N[C@@H](Cc1ccccc1)C(=O)O)C(C)C)C(C)C,82%,103%,,
CNCC(=O)N[C@@H](CCCN=C(N)N)C(=O)N[C@H](C(=O)N[C@@H](Cc1ccc(S(=O)(=O)O)cc1)C(=O)N[C@H](C(=O)N[C@@H](Cc1c[nH]cn1)C(=O)N1CCC[C@@H]1C(=O)N[C@@H](Cc1ccccc1)C(=O)O)C(C)C)C(C)C,,,0%,
CNCC(=O)N[C@@H](CCCN=C(N)N)C(=O)N[C@H](C(=O)N[C@@H](Cc1ccc(N)cc1)C(=O)N[C@H](C(=O)N[C@@H](Cc1c[nH]cn1)C(=O)N1CCC[C@@H]1C(=O)N[C@@H](Cc1ccccc1)C(=O)O)C(C)C)C(C)C,,,28%,
CNCC(=O)N[C@@H](CCCN=C(N)N)C(=O)N[C@H](C(=O)N[C@@H](Cc1ccc(O)c([N+](=O)[O-])c1)C(=O)N[C@H](C(=O)N[C@@H](Cc1c[nH]cn1)C(=O)N1CCC[C@@H]1C(=O)N[C@@H](Cc1ccccc1)C(=O)O)C(C)C)C(C)C,,,75%,
CNCC(=O)N[C@@H](CCCN=C(N)N)C(=O)N[C@H](C(=O)N[C@@H](Cc1ccc(O)c(Cl)c1)C(=O)N[C@H](C(=O)N[C@@H](Cc1c[nH]cn1)C(=O)N1CCC[C@@H]1C(=O)N[C@@H](Cc1ccccc1)C(=O)O)C(C)C)C(C)C,,,87%,
CNCC(=O)N[C@@H](CCCN=C(N)N)C(=O)N[C@H](C(=O)N[C@@H](Cc1cc(Cl)c(O)c(Cl)c1)C(=O)N[C@H](C(=O)N[C@@H](Cc1c[nH]cn1)C(=O)N1CCC[C@H]1C(=O)N[C@@H](Cc1ccccc1)C(=O)O)C(C)C)C(C)C,19%,22%,,
CNCC(=O)N[C@@H](CCCN=C(N)N)C(=O)N[C@H](C(=O)N[C@@H](Cc1ccccc1)C(=O)N[C@H](C(=O)N[C@@H](Cc1c[nH]cn1)C(=O)N1CCC[C@@H]1C(=O)N[C@@H](Cc1ccccc1)C(=O)O)C(C)C)C(C)C,,,18%,
CNCC(=O)N[C@@H](CCCN=C(N)N)C(=O)N[C@H](C(=O)N[C@@H](Cc1cc([N+](=O)[O-])c(O)c([N+](=O)[O-])c1)C(=O)N[C@H](C(=O)N[C@@H](Cc1c[nH]cn1)C(=O)N1CCC[C@@H]1C(=O)N[C@@H](Cc1ccccc1)C(=O)O)C(C)C)C(C)C,,,1.5%,
CNCC(=O)N[C@@H](CCCN=C(N)N)C(=O)N[C@H](C(=O)N[C@@H](Cc1ccc(O)c(N)c1)C(=O)N[C@H](C(=O)N[C@@H](Cc1c[nH]cn1)C(=O)N1CCC[C@H]1C(=O)N[C@@H](Cc1ccccc1)C(=O)O)C(C)C)C(C)C,184%,120%,,
CNCC(=O)N[C@@H](CCCN=C(N)N)C(=O)N[C@H](C(=O)N[C@@H](Cc1ccc(S)cc1)C(=O)N[C@H](C(=O)N[C@@H](Cc1c[nH]cn1)C(=O)N1CCC[C@@H]1C(=O)N[C@@H](Cc1ccccc1)C(=O)O)C(C)C)C(C)C,,,0.5%,
CNCC(=O)N[C@@H](CCCN=C(N)N)C(=O)N[C@H](C(=O)N[C@@H](Cc1ccc(N=[N+]=[N-])cc1)C(=O)N[C@H](C(=O)N[C@@H](Cc1c[nH]cn1)C(=O)N1CCC[C@H]1C(=O)N[C@@H](Cc1ccccc1)C(=O)O)C(C)C)C(C)C,,0.3%,,
CNCC(=O)N[C@@H](CCCN=C(N)N)C(=O)N[C@H](C(=O)N[C@@H](Cc1ccc(N)cc1)C(=O)N[C@H](C(=O)N[C@@H](Cc1c[nH]cn1)C(=O)N1CCC[C@H]1C(=O)N[C@@H](Cc1ccccc1)C(=O)O)C(C)C)C(C)C,14%,15%,,
CNCC(=O)N[C@@H](CCCN=C(N)N)C(=O)N[C@H](C(=O)N[C@@H](Cc1ccc([N+](=O)[O-])cc1)C(=O)N[C@H](C(=O)N[C@@H](Cc1c[nH]cn1)C(=O)N1CCC[C@H]1C(=O)N[C@@H](Cc1ccccc1)C(=O)O)C(C)C)C(C)C,0.2%,0%,,

# From ChEMBL document CHEMBL1122757, “Angiotensin II: dependence of hormone affinity on the electronegativity of a single side chain” (1984)
